Assay results published in publication PMC4332700 (RSC advances, 2015).

Legend:
α-syn [1] = test: CD and visual inspection of EGCG/α-syn mixtures; assay type: biochemical; settings: 100 µM α-syn, 1:1 α-syn:EGCG, 1.5 vol-% HFIP; β-sheet signature at 24 hours
α-syn [2] = test: 15N-HSQC titration binding studies with 15N-labeled α-syn; settings: for Binding locus on α-syn from titration shifts in 15N HSQC spectra: 200 or 400 µM α-syn, no added HFIP, 293 or 303 K
α-syn [3] = settings: on going from 1:1 to 5:1 EGCG/α-syn, published spectra; cited from earlier work
α-synuclein = test: Inhibition of HFIP-induced α-syn amyloid formation; assay type: biochemical; settings: for %-Inhib. of HFIP-induced α-syn amyloid formation: converted from the %-of-control ThT and CD values; for Formation of off-path (non-amyloid) precipitates in the inhibition assays: 2 vol-% HFIP assay, EGCG at 2:1 molar ratio
Procedure, shortened: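 α-Syn (85 ± 5 μM; pH 6.6, 50 mM potassium phosphate, 50 mM NaCl) stirred at 37 ± 3 °C with test compound (1–4 molar equiv), then HFIP to 2 vol% after 4 h. Aliquots diluted to 4.5 μM α-syn every 2–6 h for CD, inhibitor-matched blank, [θ]218 and Δ[θ]196 read. At 16–18 h, ThT added (8-fold excess) and emission read. Values as %-of-uninhibited-control, converted to %-inhibition; mean of ≥2 experiments.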

α-syn [4] = settings: cited from earlier work
[5] = NMR determination of folded state population of peptides; assay type: physicochemical; settings: 300K; for Folded state population (χF): based on NMR data

Compound: O=C(O[C@@H]1Cc2c(O)cc(O)cc2O[C@@H]1c1cc(O)c(O)c(O)c1)c1cc(O)c(O)c(O)c1 [EGCG, (−)-Epi-gallocatechin-3-gallate, reference compound]
- Time the random coil CD signature remained after HFIP addition (α-syn [1]): 8 h
- Upfield shifts Δδ(1H) of α-syn HSQC peaks (α-syn [2]; 200 µM α-syn, 50 mM phosphate, pH 6.5, 303K, 5 molar equivalents of EGCG): 0.007 – 0.010 ppm
- Binding locus on α-syn from titration shifts in 15N HSQC spectra (α-syn [2]): shifts at C-terminal sites
- Upfield 1H shift for most α-syn HSQC peaks (α-syn [3]): 0.04 ppm
- %-Inhib. of HFIP-induced α-syn amyloid formation (α-synuclein; 2 molar equiv. inhibitor): ~ 65%

Compound: KKLTVW-IpGK-WITVSA [WW2]
- Binding locus on α-syn from titration shifts in 15N HSQC spectra (α-syn [2]): M116-E137 sequence segment
- %-Inhib. of HFIP-induced α-syn amyloid formation (α-synuclein; 1 molar equiv. inhibitor): ~ 50%
- %-Inhib. of HFIP-induced α-syn amyloid formation (α-synuclein; 2 molar equiv. inhibitor): ~ 75%

Compound: RGAVVTGR-NH2 [reference compound]
- %-Inhib. of HFIP-induced α-syn amyloid formation (α-synuclein; 2 molar equiv. inhibitor): < 25%
- Inhibitory activity on α-syn amyloid formation (in words) (α-synuclein; 4 molar equivalents of the peptide, single experiment): absence of inhibitory activity
- Inhibition of α-syn amyloid fibril formation (α-syn [4]; 2:1, 1:1 and 1:2 (peptide:α-syn) molar ratios): completely inhibit

Compound: cyclo-(K-KLTVW-IpGK-WITVS-IpP) (head to tail) [cyclo-WW2]
- Binding locus on α-syn from titration shifts in 15N HSQC spectra (α-syn [2]): Q109/E137-span
- %-Inhib. of HFIP-induced α-syn amyloid formation (α-synuclein; 1 molar equiv. inhibitor): ~ 75%
- Inhibitory activity on α-syn β-structure / amyloid formation (in words) (α-synuclein; 2:1 peptide to α-syn ratio, 2 vol-% HFIP): complete inhibition
- %-Inhib. of HFIP-induced α-syn amyloid formation (α-synuclein; 2 molar equiv. inhibitor): > 90%

Compound: RAVTW-NPATGK-WITVWE [RAVWW]
- %-Inhib. of HFIP-induced α-syn amyloid formation (α-synuclein; 2 molar equiv. inhibitor): ~ 60%
- Formation of off-path (non-amyloid) precipitates in the inhibition assays (α-synuclein): did not produce off-path precipitates

Compound: (RWTTHCHRKWE)2 (disulfide) [RW-HCH-WE]
- Binding locus on α-syn from titration shifts in 15N HSQC spectra (α-syn [2]): very large shifts were observed at C-terminal sites
- β-sheet population [5]: 94%
- Folded state population (χF) [5]: 0.94±0.02
- %-Inhib. of HFIP-induced α-syn amyloid formation (α-synuclein; 1 molar equiv. inhibitor): ~ 65%
- %-Inhib. of HFIP-induced α-syn amyloid formation (α-synuclein; 2 molar equiv. inhibitor): ≥ 75%
- Formation of off-path (non-amyloid) precipitates in the inhibition assays (α-synuclein): co-precipitates

Compound: GKWITVS-IpPK-KLTVWIp [cp-WW2]
- Binding locus on α-syn from titration shifts in 15N HSQC spectra (α-syn [2]): isolated to the C-terminus
- %-Inhib. of HFIP-induced α-syn amyloid formation (α-synuclein; 1 molar equiv. inhibitor): ~ 35%
- %-Inhib. of HFIP-induced α-syn amyloid formation (α-synuclein; 2 molar equiv. inhibitor): ~ 65%

Compound: (RYTTVCIRKYE)2 (disulfide) [RY-VCI-YE]
- %-Inhib. of HFIP-induced α-syn amyloid formation (α-synuclein; 1 molar equiv. inhibitor): ~ 50%
- %-Inhib. of HFIP-induced α-syn amyloid formation (α-synuclein; 2 molar equiv. inhibitor): ~ 80%

Compound: (Ac-YTTVCIRKYTG)2 (disulfide) [AcY-VCI-YTG]
- Folded state population (χF) [5]: 0.84
- %-Inhib. of HFIP-induced α-syn amyloid formation (α-synuclein; 2 molar equiv. inhibitor): ~ 70%

Compound: (RYTTHCHRKYE)2 (disulfide) [RY-HCH-YE]
- β-sheet population [5]: 28%
- Folded state population (χF) [5]: 0.28±0.13
- %-Inhib. of HFIP-induced α-syn amyloid formation (α-synuclein; 2 molar equiv. inhibitor): ~ 70%

Compound: RWEKRW-DRGSGR-WFYFND [mWWhp]
- %-Inhib. of HFIP-induced α-syn amyloid formation (α-synuclein; 2 molar equiv. inhibitor): ~ 50%
- Formation of off-path (non-amyloid) precipitates in the inhibition assays (α-synuclein): did not produce off-path precipitates

Compound: KCLTVW-IpGK-WITVCA (disulfide) [WW2-DS]
- %-Inhib. of HFIP-induced α-syn amyloid formation (α-synuclein; 1 molar equiv. inhibitor): < 30%
- %-Inhib. of HFIP-induced α-syn amyloid formation (α-synuclein; 2 molar equiv. inhibitor): ~ 50%

Compound: RWFYFN-DRGSGK-WEKRWD [cp-mWWhp]
- %-Inhib. of HFIP-induced α-syn amyloid formation (α-synuclein; 2 molar equiv. inhibitor): < 20%

Compound: VAQKT-(N-Me)V
- Inhibition of α-syn fibril formation (α-syn [4]; N-methylation of sites in residues 71–82): effective inhibitor
